The source made the active and inactive calls. No rule for the calls is given here.
Columns and labels:
[1] = Antianaphylactic activity in human chopped lung treated with atopic serum isolated from patients allergic to cocksfoot pollen assessed as inhibition of antigen-induced histamine release at 10 ug/mL after 15 mins relative to control; format: functional; conditions: 0.25 h
Summary of the method: (§1)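 Surgical human lung (bronchial carcinoma resections) was washed in Hank's, chopped into 0.5-mm cubes and incubated for 18 h at 18 °C with atopic serum from cocksfoot pollen-allergic patients. Tissue was washed, equilibrated in Tyrode's at 37 °C and challenged with saline pollen extract ± compound for 15 min. Histamine or SRS-A in the supernatant was bioassayed on guinea pig ileum. Values are % inhibition, mean of four samples.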

[2] = Antianaphylactic activity in ovalbumin sensitized albino guinea pig chopped lung assessed as inhibition of antigen-induced histamine release at 10 ug/mL after 15 mins relative to control; format: functional, Cavia porcellus
Summary of the method: (§2)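 Lungs were perfused with Tyrode's, chopped into 0.5-mm cubes and split into 100-mg aliquots. Aliquots were challenged with antigen ± compound and rocked at 37 °C for 15 min. Unchallenged controls gave spontaneous release. Supernatant histamine or SRS-A was bioassayed on guinea pig ileum against standards. Values are % inhibition, mean of four samples.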

Rattus norvegicus = assay: Antianaphylactic activity in antiovalbumin IgE serum-treated Wistar rat at 2 x 100 mg/kg, po administered 2.5 hrs prior to ovalbumin challenge measured after 45 mins by passive cutaneous anaphylaxis test; format: functional, organism-based; set-up: dose 100 mg/kg; conditions: in the assay text read “2 hrs and again 30 mins prior to” for “2.5 hrs prior to”
Summary of the method: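 Female Wistar rats, shaved and lightly anaesthetized, received an intradermal abdominal injection of diluted rat antiovalbumin IgE serum. After 24 h they were challenged iv with ovalbumin mixed with dye. Compound was given at 2 h and again at 30 min before challenge. Rats were killed 45 min after challenge and the blue area on the inner skin surface was measured.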

[3] = Antianaphylactic activity in human chopped lung treated with atopic serum isolated from patients allergic to cocksfoot pollen assessed as inhibition of antigen-induced slow-reacting substance of anaphylaxis release at 10 ug/mL after 15 mins relative to control; format: functional; conditions: 0.25 h; summary of the method: as §1
[4] = Antianaphylactic activity in ovalbumin sensitized albino guinea pig chopped lung assessed as inhibition of antigen-induced slow-reacting substance of anaphylaxis release at 10 ug/mL after 15 mins relative to control; format: functional, Cavia porcellus; summary of the method: as §2
Cavia porcellus [5] = assay: Antianaphylactic activity in ovalbumin/ovalbumin aerosol sensitized guinea pig bronchospasm model assessed as ratio of mean collapse time after pretreatment with compound in presence of mepyramine to mean collapse time of control animal at 2 x 100 mg/kg, po compound administered prior to antigen challenge by Herxheimer test; format: functional
Summary of the method: (§3)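 Ovalbumin-sensitized male guinea pigs were exposed in a chamber to ovalbumin aerosol (1% w/v) until a convulsive cough; that time is the collapse time. Compound was given orally either 2 h before challenge or in two doses at 0.5 and 3 h before. Where used, mepyramine was given at 0.5 mg/kg sc 0.5 h before. Ratio is mean collapse time of treated animals over that of controls.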

Cavia porcellus [6] = assay: Antianaphylactic activity in ovalbumin/ovalbumin aerosol sensitized guinea pig bronchospasm model assessed as ratio of mean collapse time after pretreatment with compound to mean collapse time of control animal at 2 x 100 mg/kg, po compound administered prior to antigen challenge by Herxheimer test; format: functional; summary of the method: as §3

| Structure (SMILES) | inhibition at 10 µg/mL [1] [%] | inhibition (INH) [2] [%] | Activity (Rattus norvegicus) | inhibition at 10 µg/mL [3] [%] | inhibition (INH) [4] [%] | Ratio (Cavia porcellus [5]) | Ratio (Cavia porcellus [6]) |
| --- | --- | --- | --- | --- | --- | --- | --- |
| CCCCN(C(=O)C1CCCCC1)c1nc(C)co1 | 29 | 27 | inactive | 26 | 32 |  |  |
| CCCCN(C(=O)C(C)CC)c1nc(C)co1 (stereo in doubt; 39) [listing 1 of 2 here] |  | 30 |  |  | 79 |  |  |
| CCCCC(=O)N(CCC)c1nc(C)co1 | 0 | 48 | inactive | 38 | 55 | 5.8 | 0.8 |
| Cc1coc(N(C(=O)C(C)C)C(C)C)n1 | 0 |  | inactive | 0 | 10 |  |  |
| C=CCN(C(=O)C(C)C)c1nc(C)co1 |  | 42 | inactive |  | 23 |  |  |
| CCCCN(C(=O)C(C)C)c1nc(C2CCCCC2)co1 |  |  | inactive |  | 0 |  |  |
| CCCCCCN(C(C)=O)c1nc(C)co1 | 13 |  | inactive | 15 | 8 |  |  |
| CCCCN(C(=O)C1CC1)c1nc(C)co1 | 0 | 22 | inactive | 72 | 46 | 13.9 | 12.2 |
| C=CCN(C(=O)CCC)c1nc(C)co1 |  | 51 | inactive |  | 31 |  |  |
| CCCCN(C(=O)C(C)CC)c1nc(C)co1 (stereo in doubt; 38) [listing 1 of 2 here] |  |  | inactive |  |  |  |  |
| CN1CCC(=C2c3ccccc3CC(=O)c3sccc32)CC1.O=C(O)/C=C/C(=O)O [KETOTIFEN FUMARATE] |  | 37 |  |  | 38 |  |  |
| CCCCN(C(=O)C(C)C)c1ncc(CC)o1 |  | 52 | inactive |  | 35 |  |  |
| CCCCN(C(C)=O)c1nc(C)co1 |  | 26 | inactive |  | 39 |  |  |
| CCCCN(C(=O)C(C)C)c1ncco1 |  | 8 | inactive |  | 44 |  |  |
| CCCCC(=O)N(c1nc(C)co1)C(C)C | 0 | 0 | inactive | 0 | 0 |  |  |
| CC(=O)N(C)c1nc(C)c(C)o1 |  |  | inactive |  | 17 |  |  |
| CCCCCN(C(=O)C(C)C)c1nc(C)co1 | 14 | 28 | inactive | 47 | 66 |  |  |
| CCCCN(C(=O)C1CCCCCC1)c1nc(C)co1 |  | 0 | inactive |  | 49 |  |  |
| CCCCCCN(C(=O)C(C)C)c1nc(C)co1 |  | 18 | inactive |  | 42 |  |  |
| CCCCCC(=O)N(CCC)c1nc(C)co1 | 44 | 44 | inactive | 47 | 47 | 4.7 | 1.4 |
| CCCCCN(C(=O)CC)c1nc(C)co1 |  | 16 | inactive |  | 41 |  |  |
| CCCC(=O)N(CC(C)CC)c1nc(C)co1 (stereo not drawn) |  | 35 | inactive |  | 33 |  |  |
| CCCCN(C(=O)C(C)C)c1nc(C)c(C)o1 | 49 | 49 | inactive | 43 | 43 |  |  |
| CCCCN(C(=O)CCC)c1nc(C)co1 | 14 | 33 | inactive | 88 | 52 | 6.4 | 4.3 |
| CCCCN(C(=O)C(C)CC)c1nc(C)co1 (stereo in doubt; 38) [listing 2 of 2 here] |  | 8 |  |  | 63 |  |  |
| Cc1coc(N(C)C(=O)C(C)C)n1 |  | 61 | inactive |  | 25 |  |  |
| CCCCCCC(=O)N(CCCC)c1nc(C)co1 |  |  | inactive |  | 8 |  |  |

| Structure (SMILES) | inhibition at 10 µg/mL [1] [%] | inhibition (INH) [2] [%] | Activity (Rattus norvegicus) | inhibition at 10 µg/mL [3] [%] | inhibition (INH) [4] [%] | Ratio (Cavia porcellus [5]) | Ratio (Cavia porcellus [6]) |
| --- | --- | --- | --- | --- | --- | --- | --- |
| CCCCN(C(=O)C1CCC1)c1nc(C)co1 | 0 | 34 | inactive | 55 | 74 | 7.4 | 1.5 |
| CCCC(=O)N(c1nc(C)co1)C1CCCCC1 |  | 37 | inactive |  | 29 |  |  |
| CCCCN(C(=O)C(C)(C)C)c1nc(C)co1 | 37 | 0 | inactive | 23 | 23 | 7.7 | 4.4 |
| CCCCN(C(=O)C1CCC1)c1nc(C)c(C)o1 |  | 0 | inactive |  | 10 |  |  |
| CCCC(=O)N(CC)c1nc(C)co1 |  | 30 | inactive |  | 13 |  |  |
| CCCCN(C(=O)C(C)CC)c1nc(C)co1 (racemic) [listing 1 of 2 here] |  |  | inactive |  |  |  |  |
| CCCCN(C(C)=O)c1nc(C)c(C)o1 |  | 13 | inactive |  | 32 |  |  |
| CCC(C)CN(C(=O)C(C)C)c1nc(C)co1 (stereo not drawn) |  | 29 | inactive |  | 37 |  |  |
| CCC(=O)N(c1nc(C)co1)C(C)C | 0 |  | inactive | 0 | 17 |  |  |
| CC(=O)N(C)c1nc(C)co1 |  | 0 | inactive |  | 9 |  |  |
| CCCCN(C(=O)C1CCCC1)c1nc(C)co1 | 0 | 47 | inactive | 69 | 66 |  |  |
| CCCCN(C(=O)C(C)CC)c1nc(C)co1 (racemic) [listing 2 of 2 here] | 5 | 54 |  | 36 | 76 |  |  |
| CCCCN(C(=O)C(C)C)c1nc(CC)co1 |  | 20 | inactive |  | 41 |  |  |
| CCCCN(C(=O)CC1CCCC1)c1nc(C)co1 | 0 | 0 | inactive | 0 | 22 |  |  |
| CCCCN(C(=O)C(C)C)c1nc(-c2ccccc2)co1 |  | 23 | inactive |  | 39 |  |  |
| CCCC(=O)N(c1nc(C)co1)C(C)CC (stereo not drawn) |  | 6 | inactive |  | 34 |  |  |
| CCCCN(C(=O)CCC)c1nc(C)c(C)o1 |  | 46 | inactive |  | 37 |  |  |
| CCCCN(C(=O)C(C)C)c1nc(-c2ccc(Cl)cc2)co1 |  | 44 | inactive |  | 37 |  |  |
| CCCCN(C(=O)C(C)CC)c1nc(C)co1 (stereo in doubt; 39) [listing 2 of 2 here] |  |  | inactive |  |  |  |  |
| CCCCc1coc(N(CCCC)C(=O)C(C)C)n1 |  |  | inactive |  | 14 |  |  |
| CCCCN(C(=O)C(C)C)c1ncc(C2CCCCC2)o1 |  |  | inactive |  | 21 |  |  |
| CCN(C(=O)C(C)C)c1nc(C)c(C)o1 |  | 13 | inactive |  | 21 |  |  |
| CCCCN(C(=O)C(C)C)c1ncc(C)o1 |  | 31 | inactive |  | 52 |  |  |
| CCCCN(C(=O)C(CC)CC)c1nc(C)co1 |  | 29 | inactive |  | 55 |  |  |
| CCC(C)N(C(=O)C(C)C)c1nc(C)co1 (stereo not drawn) |  | 3 | inactive |  | 13 |  |  |
| CCCCC(=O)N(CCCC)c1nc(C)co1 |  | 21 | inactive |  | 49 |  |  |
| CCCCN(C(=O)Cc1ccccc1)c1nc(C)co1 |  | 0 | inactive |  | 31 |  |  |

Source: ChEMBL document CHEMBL3227946, “Antianaphylactic agents. 1. 2-(Acylamino)oxazoles” (1979)
